Assay results taken from ChEMBL document CHEMBL5303300, “EUbOPEN Chemogenomics Library - Multiplex” (2023).
Where “and” joins values, the source holds several entries; their conditions need not be identical. Identical values can stand only once.

System: Fibroblast
Test: Multiplex assay against human fibroblast
Type: toxicity, cell-based
Settings: number of replicates 2
Method in brief: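 With compound added, live cells were imaged on a CQ1 microscope at 37°C and 5% CO2; staining with Hoechst33342, BioTracker Green Microtubule Cytoskeleton Dye, MitoTracker Red and Annexin V Alexa Fluor 680 had been done at seeding. The CellPathfinder machine-learning gating scheme split cells into Hoechst high-intensity objects or normal cells, normal cells into healthy, pyknosed or fragmented nuclei, and pyknosed cells into mitotic or apoptotic. The tubulin, mitochondrial-mass and membrane-permeability phenotypes are per cents of healthy-nucleus cells.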

[1] = 12 h, 1 µM, compound concentration 1 uM
[2] = 12 h, 10 µM, compound concentration 10 uM
[3] = 24 h, 1 µM, compound concentration 1 uM
[4] = 24 h, 10 µM, compound concentration 10 uM
[5] = 48 h, 1 µM, compound concentration 1 uM
[6] = 48 h, 10 µM, compound concentration 10 uM

CC1(C)C(=O)N([C@H]2CCc3c(O)cccc32)c2nc(Nc3cccc(CN4CCCC4)c3)ncc21
Population Apoptotic (%) [1]: 38% and 68% | Population Fragmented Nuclei (%) [1]: 14% and 18% | Population Healthy Nuclei (%) [1]: 75% and 64% | Population Hoechst High Intensity Objects (%) [1]: 0% | Population Membrane Permeable-Phenotype (%) [1]: 5% | Population Mitochondria Different-Phenotype (%) [1]: 0% and 4% | Population Mitotic Cells (%) [1]: 61% and 31% | Population Normal (%) [1]: 100% | Population Pyknosed Nuclei (%) [1]: 9% and 17% | Population Tubulin-Different-Phenotype (%) [1]: 22% and 16% | Total Cell Count [1]: 136 and 183 | Population Apoptotic (%) [2]: 77% and 80% | Population Fragmented Nuclei (%) [2]: 22% and 20% | Population Healthy Nuclei (%) [2]: 43% and 42% | Population Hoechst High Intensity Objects (%) [2]: 1% | Population Membrane Permeable-Phenotype (%) [2]: 9% and 4% | Population Mitochondria Different-Phenotype (%) [2]: 16% and 12% | Population Mitotic Cells (%) [2]: 22% and 20% | Population Normal (%) [2]: 98% | Population Pyknosed Nuclei (%) [2]: 33% and 37% | Population Tubulin-Different-Phenotype (%) [2]: 67% and 54% | Total Cell Count [2]: 150 and 191 | Population Apoptotic (%) [3]: 62% and 70% | Population Fragmented Nuclei (%) [3]: 18% and 20% | Population Healthy Nuclei (%) [3]: 67% and 64% | Population Hoechst High Intensity Objects (%) [3]: 0% | Population Membrane Permeable-Phenotype (%) [3]: 5% and 2% | Population Mitochondria Different-Phenotype (%) [3]: 2% and 8% | Population Mitotic Cells (%) [3]: 37% and 29% | Population Normal (%) [3]: 99% | Population Pyknosed Nuclei (%) [3]: 13% and 15% | Population Tubulin-Different-Phenotype (%) [3]: 22% and 24% | Total Cell Count [3]: 118 and 154 | Population Apoptotic (%) [4]: 95% and 93% | Population Fragmented Nuclei (%) [4]: 25% and 22% | Population Healthy Nuclei (%) [4]: 16% | Population Hoechst High Intensity Objects (%) [4]: 0% and 1% | Population Membrane Permeable-Phenotype (%) [4]: 7% and 8% | Population Mitochondria Different-Phenotype (%) [4]: 21% and 33% | Population Mitotic Cells (%) [4]: 4% and 6% | Population Normal (%) [4]: 99% and 98% | Population Pyknosed Nuclei (%) [4]: 58% and 61% | Population Tubulin-Different-Phenotype (%) [4]: 46% and 79% | Total Cell Count [4]: 176 and 153 | Population Apoptotic (%) [5]: 69% and 79% | Population Fragmented Nuclei (%) [5]: 13% and 14% | Population Healthy Nuclei (%) [5]: 61% and 52% | Population Hoechst High Intensity Objects (%) [5]: 0% | Population Membrane Permeable-Phenotype (%) [5]: 18% and 15% | Population Mitochondria Different-Phenotype (%) [5]: 4% and 0% | Population Mitotic Cells (%) [5]: 30% and 20% | Population Normal (%) [5]: 100% and 99% | Population Pyknosed Nuclei (%) [5]: 24% and 32% | Population Tubulin-Different-Phenotype (%) [5]: 32% and 20% | Total Cell Count [5]: 105 and 132 | Population Apoptotic (%) [6]: 97% and 95% | Population Fragmented Nuclei (%) [6]: 15% and 19% | Population Healthy Nuclei (%) [6]: 17% | Population Hoechst High Intensity Objects (%) [6]: 2% | Population Membrane Permeable-Phenotype (%) [6]: 14% and 20% | Population Mitochondria Different-Phenotype (%) [6]: 28% and 40% | Population Mitotic Cells (%) [6]: 2% and 4% | Population Normal (%) [6]: 97% | Population Pyknosed Nuclei (%) [6]: 67% and 62% | Population Tubulin-Different-Phenotype (%) [6]: 61% and 64% | Total Cell Count [6]: 126 and 145

COc1nc2ccc([C@@](O)(c3ccc(Cl)cc3)c3cncn3C)cc2c(Cl)c1Cc1ccc(-n2cccn2)cc1 [JNJ-53721590]
Population Apoptotic (%) [1]: 30% | Population Fragmented Nuclei (%) [1]: 6% and 11% | Population Healthy Nuclei (%) [1]: 68% and 55% | Population Hoechst High Intensity Objects (%) [1]: 0% | Population Membrane Permeable-Phenotype (%) [1]: 9% and 11% | Population Mitochondria Different-Phenotype (%) [1]: 2% and 1% | Population Mitotic Cells (%) [1]: 69% | Population Normal (%) [1]: 100% | Population Pyknosed Nuclei (%) [1]: 24% and 32% | Population Tubulin-Different-Phenotype (%) [1]: 38% and 37% | Total Cell Count [1]: 210 and 189 | Population Apoptotic (%) [2]: 37% and 45% | Population Fragmented Nuclei (%) [2]: 14% and 7% | Population Healthy Nuclei (%) [2]: 63% and 67% | Population Hoechst High Intensity Objects (%) [2]: 0% | Population Membrane Permeable-Phenotype (%) [2]: 20% | Population Mitochondria Different-Phenotype (%) [2]: 5% and 3% | Population Mitotic Cells (%) [2]: 62% and 55% | Population Normal (%) [2]: 99% and 100% | Population Pyknosed Nuclei (%) [2]: 21% and 24% | Population Tubulin-Different-Phenotype (%) [2]: 73% | Total Cell Count [2]: 206 and 241 | Population Apoptotic (%) [3]: 62% and 56% | Population Fragmented Nuclei (%) [3]: 6% and 14% | Population Healthy Nuclei (%) [3]: 68% and 62% | Population Hoechst High Intensity Objects (%) [3]: 0% | Population Membrane Permeable-Phenotype (%) [3]: 3% and 10% | Population Mitochondria Different-Phenotype (%) [3]: 2% and 9% | Population Mitotic Cells (%) [3]: 37% and 43% | Population Normal (%) [3]: 100% | Population Pyknosed Nuclei (%) [3]: 25% and 23% | Population Tubulin-Different-Phenotype (%) [3]: 31% and 37% | Total Cell Count [3]: 199 and 197 | Population Apoptotic (%) [4]: 51% and 70% | Population Fragmented Nuclei (%) [4]: 20% and 12% | Population Healthy Nuclei (%) [4]: 62% and 60% | Population Hoechst High Intensity Objects (%) [4]: 0% | Population Membrane Permeable-Phenotype (%) [4]: 9% and 6% | Population Mitochondria Different-Phenotype (%) [4]: 18% and 20% | Population Mitotic Cells (%) [4]: 48% and 29% | Population Normal (%) [4]: 100% and 99% | Population Pyknosed Nuclei (%) [4]: 16% and 27% | Population Tubulin-Different-Phenotype (%) [4]: 75% and 69% | Total Cell Count [4]: 218 and 241 | Population Apoptotic (%) [5]: 85% and 72% | Population Fragmented Nuclei (%) [5]: 10% and 13% | Population Healthy Nuclei (%) [5]: 72% and 67% | Population Hoechst High Intensity Objects (%) [5]: 0% | Population Membrane Permeable-Phenotype (%) [5]: 3% and 2% | Population Mitochondria Different-Phenotype (%) [5]: 0% and 1% | Population Mitotic Cells (%) [5]: 14% and 27% | Population Normal (%) [5]: 100% | Population Pyknosed Nuclei (%) [5]: 17% and 19% | Population Tubulin-Different-Phenotype (%) [5]: 20% and 15% | Total Cell Count [5]: 205 | Population Apoptotic (%) [6]: 87% | Population Fragmented Nuclei (%) [6]: 26% and 18% | Population Healthy Nuclei (%) [6]: 64% | Population Hoechst High Intensity Objects (%) [6]: 0% | Population Membrane Permeable-Phenotype (%) [6]: 1% and 2% | Population Mitochondria Different-Phenotype (%) [6]: 7% and 8% | Population Mitotic Cells (%) [6]: 12% | Population Normal (%) [6]: 99% and 100% | Population Pyknosed Nuclei (%) [6]: 9% and 16% | Population Tubulin-Different-Phenotype (%) [6]: 63% and 53% | Total Cell Count [6]: 247 and 282
